Data on 8 molecules can be found in ChEMBL document CHEMBL1127833, “Structure determination, pharmacological evaluation, and structure-activity studies of a new cyclic peptide substance P antagonist containing the new amino acid 3-prenyl-beta-hydroxytyrosine, isolated from Aspergillus flavipes” (J Med Chem, 1994).

Some results are limits rather than exact numbers.

One may read the Ki as the equilibrium dissociation constant of an inhibitor or competing ligand from its target. Higher therefore signals a looser hold on the target. For orientation: IC50 means the concentration that gives 50% inhibition. In general, pA2 refers to the negative logarithm of the molar antagonist concentration that doubles the agonist concentration needed for the same response. Low readings indicate lower antagonist potency, high ones higher antagonist potency.

One series deals with T1, Substance-K receptor (Homo sapiens, UniProt P21452).
T1 sequence (P21452 whole entry): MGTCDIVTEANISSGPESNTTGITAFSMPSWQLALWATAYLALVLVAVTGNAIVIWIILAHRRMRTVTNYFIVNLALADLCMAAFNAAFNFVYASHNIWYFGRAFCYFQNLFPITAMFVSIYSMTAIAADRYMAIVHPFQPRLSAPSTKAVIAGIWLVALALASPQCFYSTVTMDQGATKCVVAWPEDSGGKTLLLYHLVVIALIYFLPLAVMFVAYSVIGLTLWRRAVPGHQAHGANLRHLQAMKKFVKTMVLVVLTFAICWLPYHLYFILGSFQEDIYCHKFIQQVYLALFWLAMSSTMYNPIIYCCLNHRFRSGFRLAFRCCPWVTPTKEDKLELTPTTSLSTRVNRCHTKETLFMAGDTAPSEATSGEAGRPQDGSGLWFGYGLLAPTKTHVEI
In words: Displacement of [125I]-NKA substance P binding to human urinary bladder membrane protein (NK2). In a few lines:
(§1)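 Radioligand displacement at NK1 or NK2 sites, with Ki values averaged over two to eight determinations.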
A general note: In a radioligand displacement assay an active substance lowers the binding of a labelled ligand.

The nature of series [1]: Functional antagonism by the ability to inhibit substance P induced 45 [Ca2+] efflux in human astrocytoma cells. Type of series: cell-based. In a few lines: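 Human astrocytoma cells stimulated with 3 nM substance P; the antagonist's inhibition of 45Ca2+ efflux was measured. Efflux seen without SP and antagonist was subtracted. Mean ± SEM from at least three experiments.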

A further series has as its target Substance-P receptor (Homo sapiens, UniProt P25103). The experiment in a line: Displacement of [125I]- substance P binding to human astrocytoma cells (NK1). In a few lines:
as §1

The species entered for another series is Cavia porcellus. In words: substance P induced guinea pig ileum.

Sequence of Substance-P receptor (P25103 whole entry): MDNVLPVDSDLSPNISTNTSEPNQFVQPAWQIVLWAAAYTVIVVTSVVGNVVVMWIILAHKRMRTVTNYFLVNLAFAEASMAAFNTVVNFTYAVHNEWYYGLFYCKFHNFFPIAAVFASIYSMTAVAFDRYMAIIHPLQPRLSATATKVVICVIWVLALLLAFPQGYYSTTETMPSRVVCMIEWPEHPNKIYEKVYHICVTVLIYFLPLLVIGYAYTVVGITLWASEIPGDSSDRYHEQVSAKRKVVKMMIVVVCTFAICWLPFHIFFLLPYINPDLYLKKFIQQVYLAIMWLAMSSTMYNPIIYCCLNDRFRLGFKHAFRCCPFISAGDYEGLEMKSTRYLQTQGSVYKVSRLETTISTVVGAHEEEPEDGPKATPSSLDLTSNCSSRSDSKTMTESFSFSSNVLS

As for `COc1ccc(C(O)C2NC(=O)CNC(=O)[C@H](C(C)C)NC(=O)CNC(=O)[C@@H]3CCCN3C(=O)[C@@H](Cc3c[nH]c4ccccc34)NC(=O)CNC2=O)cc1CC=C(C)C` (stereo partly drawn), the Ki is 1.6 µM at Substance-K receptor and 0.12 µM at Substance-P receptor. For the same molecule, it took 0.43 µM to reach half-maximal inhibition in series [1] (IC50).

Consider `CC(C)[C@@H]1NC(=O)CNC(=O)[C@@H]2CCCN2C(=O)[C@@H](Cc2c[nH]c3ccccc23)NC(=O)CNC(=O)[C@H](Cc2ccc(OC(C)(C)C)cc2)NC(=O)CNC1=O`, for which the Ki on Substance-K receptor was 27 µM; on Substance-P receptor, 48 µM.

For `CC(C)[C@@H]1NC(=O)CNC(=O)[C@@H]2CCCN2C(=O)[C@@H](Cc2c[nH]c3ccccc23)NC(=O)CNC(=O)[C@H](Cc2ccc(O)cc2)NC(=O)CNC1=O`, the Ki on Substance-K receptor and on Substance-P receptor was > 100 µM in each case.

For `COc1ccc(C(O)C2NC(=O)CNC(=O)[C@H](C(C)C)NC(=O)CNC(=O)[C@@H]3CCCN3C(=O)[C@@H](Cc3c[nH]c4ccccc34)NC(=O)CNC2=O)cc1` (stereo partly drawn), the Ki at Substance-K receptor is 33 µM; on Substance-P receptor, 18 µM.

On to `CC(C)=CCc1cc(C(O)C2NC(=O)CNC(=O)[C@H](C(C)C)NC(=O)CNC(=O)[C@@H]3CCCN3C(=O)[C@@H](Cc3c[nH]c4ccccc34)NC(=O)CNC2=O)ccc1O` (stereo partly drawn), for which the Ki amounted to 3.8 µM at Substance-K receptor and 8 µM at Substance-P receptor. Moreover, in the series filed under Cavia porcellus, the pA2 came to 5.23.

For `CC(C)[C@@H]1NC(=O)CNC(=O)[C@@H]2CCCN2C(=O)[C@@H](Cc2c[nH]c3ccccc23)NC(=O)CNC(=O)C(C(O)c2ccc(O)cc2)NC(=O)CNC1=O` (stereo partly drawn), the Ki at Substance-K receptor and on Substance-P receptor was > 100 µM throughout.

As to `COc1ccc(CC2NC(=O)CNC(=O)[C@H](C(C)C)NC(=O)CNC(=O)[C@@H]3CCCN3C(=O)[C@@H](Cc3c[nH]c4ccccc34)NC(=O)CNC2=O)cc1` (stereo partly drawn), the inhibition constant (Ki) is 73 µM at Substance-K receptor and 72 µM on Substance-P receptor.

Consider `CC(C)[C@@H]1NC(=O)CNC(=O)[C@@H]2CCCN2C(=O)C(Cc2c[nH]c3ccccc23)NC(=O)CNC(=O)[C@H](Cc2ccc(OC(C)(C)C)cc2)NC(=O)CNC1=O` (single isomer, unassigned), for which the inhibition constant Ki is 31 µM at Substance-K receptor and 93 µM on Substance-P receptor.
